Screening results (PubChem)
Only a selection was taken, and hits are over-represented in it overall.
CHOP UPR activ – activators of apoptotic CHOP UPR arm, primary screen, cell-based, CHO-CHOP luciferase reporter, luminescence, uHTS | UPR activation; percent of tunicamycin response over DMSO baseline | activation, % at 10 µM | 330,000 tested, 0.34% active | AID 449763, 2010;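 active = at 10 µM dose, activation of 40% or more, normalized to positive control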;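 note: 100% = tunicamycin at 10 µg/mL and 0% = DMSO alone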
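System: CHO CHOP reporter cells. Amount: 500 cells per well. Buffer or medium: F12 medium, 10% FBS. Compound dosing: one dose, 10 µM in 0.5% DMSO. Incubation: 6 h compound exposure at 37 °C after overnight seeding. Technique: Steady-Glo luciferase luminescence. Benchmarks: tunicamycin and DMSO controls.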
Dynein transport – inhibitors of GR-EGFP nuclear translocation, primary screen, dynein cargo transport inhibitor project, imaging, high-content, 3617.4 mouse cells; test concentration mostly 20 µM; stimulated with dexamethasone, 1 µM; hits give low values; z-score, hits read low; 220,000 tested, 0.47% active; AID 1381, 2008;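 active = plate z-score of nuclear minus cytoplasmic receptor signal below a set negative limit, without overly bright fluorescence or cell loss, cut at about -3.5 in these data, passing the limit was not always enough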;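 note: z-score of nuclear minus cytoplasmic ring GR-EGFP intensity difference per well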
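Buffer or medium – tet-free medium with charcoal-stripped serum · Signal – automated 10x imaging of fixed Hoechst-stained cells · Also added – dexamethasone agonist, 1.0 µM final, for 30 min · Incubation – induction 48 h, compound 1 h, agonist 30 min · Read-out – GR-EGFP nuclear translocation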
CHOP inh – inhibitors of CHOP promoter induction, primary screen, cell-based, unfolded protein response, luciferase reporter | CHO-K1 CHOP-promoter luciferase, tunicamycin-induced, 15-18 h | inhibition, % at 10 µM | 220,000 tested, 3.8% active | AID 2732, 2010;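 active = compounds that reduced the stress-induced luciferase reporter signal by more than about 70% of percent inhibition, limit read from the data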;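 note: 0% = tunicamycin plus vehicle and 100% = wells without tunicamycin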
XBP1 UPR activ – activators of adaptive XBP1 UPR arm, primary screen, cell-based, CHO-XBP1 luciferase reporter, luminescence, uHTS | IRE1-XBP1 UPR activation; percent of tunicamycin response, DMSO as zero | AID 463104, 2010 | activation, % at 20 µM | 330,000 tested, 0.33% active;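 active = versus positive control, 20 µM dose yields 30% or more activation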;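 note: 100% = tunicamycin at 10 µg/mL and 0% = DMSO only wells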
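Material: CHO cell line with stable XBP1 luciferase reporter; schedule: 16-18 h cell attachment at 37 °C, then 6 h compound exposure; signal: glow luminescence from Steady-Glo reagent; medium: serum-containing F12 medium, 10% FBS; benchmarks: tunicamycin 10 µg/mL and vehicle-only wells; read-out: percent activation relative to tunicamycin reference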
T cruzi repl – inhibitors of intracellular T. cruzi growth, primary screen, luminescence, NIH3T3 host cells. T. cruzi beta-gal in NIH3T3, 90 h. inhibition, % (no concentration beside the values). 300,000 tested, 1.4% active;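 active = mean inhibition across valid replicates above about 55%, limit read from the data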;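 note: signal also drops with host cell toxicity which is not excluded here; 0% = plate median of DMSO wells and 100% = zero luminescence signal; higher percent means less beta-gal luminescence so fewer parasites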
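assay system = mouse NIH/3T3 fibroblasts infected with β-gal-expressing T. cruzi Tulahuen C4 | input = 5,000 NIH/3T3 host cells per well | buffer or medium = DMEM plus 2% FBS | timing = 3 h host attachment, then at least 90 h co-culture | measured by = GalScreen luminescence, 60 min | evaluation = luminescence reflecting intracellular parasite burden, expressed as percent inhibition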
L major viab – Leishmania major promastigote growth inhibition, primary screen. Leishmania major promastigotes, resazurin fluorescence viability. inhibition, % at 10 µM. 200,000 tested, 9% active. AID 1063, 2008; in the data active = inhibition above about 50%;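 note: promastigotes grown with compound for 44 hours at 28 °C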
* marks the source's active call; other numbers are inactive results; ? = inconclusive; . = no result shown.

SMILES | CHOP UPR activ | Dynein transport | CHOP inh | XBP1 UPR activ | T cruzi repl | L major viab
O=P(CCCO)(Cc1ccccc1)Cc1ccccc1 | 0 | . | . | -1 | -4 | .
O=C(CCSc1ccccc1)N1CCN(c2ccccc2)CC1 | 8 | -0.26 | -3 | 4 | 12 | -4
COc1ccc(NC(=S)N2CCCC(c3nc4ccc(C)cc4[nH]3)C2)cc1 (stereo unspecified) | 0 | -0.21 | 31 | 1 | 6 | 94*
CNC(=O)CN1C(=O)C2C3C=CC(C3)C2C1=O (stereo unspecified) | -1 | 0.92 | 78* | 0 | -9 | 1
COc1ccc(/C=C/C(O)=C2/C(=O)NC3(C)CC2c2ccccc2O3)c(OC)c1OC (stereo unspecified) | 0 | -1.7 | -70 | -3 | 36 | 47
O=C(NCc1cccnc1)c1ccccc1CCc1ccccc1 | -2 | 0.99 | 11 | -3 | -7 | 2
CC1(C)Cc2ccccc2-c2nnc(SCC(=O)N3CCc4ccccc43)n21 | 0 | -0.089 | 77* | 2 | 8 | 14
O=C(CN1C(=O)c2ccccc2S1(=O)=O)NC1CCCC1 | 0 | 0.23 | 21 | 5 | -11 | -5
CN(c1ccccc1)c1nccc(=O)[nH]1 | 0 | . | . | -1 | -11 | .
Cn1c(=O)c(=O)n(C)c2cc([N+](=O)[O-])c([N+](=O)[O-])cc21 | 7 | -3.3 | -39 | -6 | 17 | 80*
O=C(O)Cc1ccc(NC(=O)Nc2ccc3c(c2)OCO3)cc1 | 5 | . | . | -6 | -14 | .
CC1CCc2cc(F)ccc2N1C(=O)c1ccncc1 (stereo unspecified) | 0 | 0.79 | 17 | -1 | -1 | -3
O=S(=O)(c1ccccc1)N(CC1CO1)c1cccc2ccccc12 (stereo unspecified) | -1 | 2.3 | 13 | 0 | 16 | 21
O=[N+]([O-])c1ccc(/C=N/NC(=S)Nc2ccc(Cl)cc2Cl)s1 | 4 | -0.59 | -24 | 5 | 56* | .
COc1ccc(CCNC(=O)C2CCN(Cc3nc(-c4cccc(Cl)c4)oc3C)CC2)cc1OC | -3 | -1.3 | 47 | 0 | -7 | 8
O=C(Nc1ccc(S(=O)(=O)Nc2cnc3ccccc3n2)cc1)c1cc(F)c(F)cc1Cl | -2 | . | . | 0 | 9 | .
O=C(Nc1cccc(C(F)(F)F)c1)c1cc2ncc(Br)cn2n1 | -1 | -0.3 | 79* | -3 | -3 | 3
Oc1ccccc1N1CCN(CC(O)COCc2ccccc2Cl)CC1 (stereo unspecified) | 2 | 0.18 | -8 | 3 | 33 | 85*
O=c1cc(N2CCCCC2)c(-c2ccccc2)nn1Cc1ccc(F)cc1 | 2 | 1.1 | 81* | -8 | 55* | 24
O=C(Nc1cccc(Cl)c1)Nc1ccc(Br)cc1F | 2 | 1.4 | 91* | 6 | ? | 68*
O=C(CNS(=O)(=O)c1ccc(Cl)c(C(F)(F)F)c1)NC1CCCCCC1 | 1 | . | . | -2 | . | .
CCOc1ccccc1N(CC(=O)NC(C)(C)C)C(=O)Cn1nnc(-c2ccc(C)o2)n1 | -2 | -0.43 | -37 | -1 | -4 | 60*
COc1ccc(Cl)cc1NC(=O)c1nc2nc(C)cc(C(F)F)n2n1 | 1 | -0.1 | 74* | 1 | -6 | -7
CCOC(=O)c1c(C)oc2c1cc(O)c1ccccc12 | 5 | -0.69 | 77* | 4 | -11 | -7
Cc1ccc(C)c(-c2cc(C(=O)Nc3sc(C)c(C)c3C(N)=O)c3ccccc3n2)c1 | 4 | 0.27 | 67 | -1 | 29 | 61*
SMILES | CHOP UPR activ | Dynein transport | CHOP inh | XBP1 UPR activ | T cruzi repl | L major viab
Cc1ccc(-n2c(=O)[nH]c3c(C(N)=O)nc(CC(C)C)nc32)cc1 | 1 | 0.28 | 49 | 5 | 0 | 70*
CC(Sc1nc(-c2ccccc2)cc(C(F)(F)F)n1)C(=O)Nc1sc2c(c1C(N)=O)CCC2 (stereo unspecified) | 0 | -0.051 | 68 | -1 | 5 | 48
Cc1ccc(C(=O)CC(=O)c2ccccc2)cc1 | 7 | . | . | 0 | -7 | .
O=C(CCCCn1c(=O)c2ccccc2n(Cc2ccccc2F)c1=O)NC1CCN(Cc2ccccc2)CC1 | -2 | 0.56 | 79* | -2 | 52 | 72*
CC(C)C[C@H](NC(=O)OC(C)(C)C)c1nnc(SCc2cccc(F)c2)o1 | -1 | -0.48 | 50 | -1 | 31 | 69*
Cc1ccc(NC2CCCN(C(=O)CN3C(=O)c4ccccc4C3=O)C2)cc1C (stereo unspecified) | -1 | . | . | -5 | -3 | .
Cc1[nH]c2ccccc2c1/C=N/Nc1ccccc1[N+](=O)[O-] | 8 | -1.4 | 43 | 9 | 62* | 8
CC(C)(C)NCC(O)(c1ccc(Cl)cc1)c1ccc(Cl)cc1 | 0 | -1.5 | -9 | 0 | 4 | 24
Cc1cc(C)c(NC(=O)Cn2nnc(C(=O)NCc3cccs3)c2N)c(C)c1 | 0 | 0.0022 | 85* | -3 | -10 | -6
Cc1nn(-c2ccccc2)c(C)c1C(=O)OC(C)C(=O)NC1CCCCC1 (stereo unspecified) | 0 | . | . | -3 | . | .
CC(=O)Nc1cccc(NC(=O)CSc2nnc3ccc(-c4ccncc4)nn23)c1 | 1 | . | . | -3 | -2 | .
CCc1ccc(OCC(=O)NNC(=O)c2ccc(NC(=O)C3CC3)cc2)cc1 | 0 | . | . | 0 | 2 | .
Cc1cc(C)cc(C(=O)OCC(=O)NC(=O)NC2CCCC2)c1 | -1 | . | . | -2 | . | .
CCc1ccc2[nH]c(=O)c(CN(CCCN3CCOCC3)C(=O)Nc3ccccc3)cc2c1 | -1 | 0.12 | 5 | -1 | -2 | 21
CCC(=O)Nc1cc(OC)c(NC(=O)c2ccccc2)cc1OC | -1 | -0.88 | 36 | -1 | -1 | 77*
CC(C)(C)NCCOc1ccc(Br)cc1 | 1 | -0.17 | 5 | -1 | 11 | 95*
Cc1cc(Nc2ccc3c(c2)OCCO3)c2cccc(C)c2n1 | 1 | -0.36 | -30 | -2 | 32 | 85*
COc1ccccc1N1CCN(C(=O)C(C)NC(=O)c2cccc([N+](=O)[O-])c2)CC1 (stereo unspecified) | 0 | . | . | 1 | 1 | .
Cc1cc2cc(C(c3nnnn3Cc3ccccc3)N3CCc4ccccc43)c(=O)[nH]c2cc1C (stereo unspecified) | 0 | -0.16 | 19 | -1 | 29 | 99*
C=C(C)COc1ccc(-c2nc(N)ncc2-c2ccc(Cl)cc2)c(O)c1 | 0 | . | . | 2 | 47 | .
CC(CCN(C)C)OC(=O)c1ccc(C(C)c2ccccc2)o1 (stereo unspecified) | -1 | -0.83 | 12 | -4 | 72* | 100*
